Results published in ChEMBL document CHEMBL1130250, “NAcSDKP analogues resistant to angiotensin-converting enzyme” (J Med Chem, 1997).
Peptide text beside a SMILES is read from it. * marks the point of attachment. Pyrrolidide = C1CCN(*)C1

Assays:
[1] = target: T1, Angiotensin-converting enzyme (Oryctolagus cuniculus) (UniProt P12822); assay: In vitro stability of compound (0.5 uM) to inhibit NAcSDKP hydrolysis by rabbit lung Angiotensin I converting enzyme after 30 minutes incubation
T1 sequence (whole entry): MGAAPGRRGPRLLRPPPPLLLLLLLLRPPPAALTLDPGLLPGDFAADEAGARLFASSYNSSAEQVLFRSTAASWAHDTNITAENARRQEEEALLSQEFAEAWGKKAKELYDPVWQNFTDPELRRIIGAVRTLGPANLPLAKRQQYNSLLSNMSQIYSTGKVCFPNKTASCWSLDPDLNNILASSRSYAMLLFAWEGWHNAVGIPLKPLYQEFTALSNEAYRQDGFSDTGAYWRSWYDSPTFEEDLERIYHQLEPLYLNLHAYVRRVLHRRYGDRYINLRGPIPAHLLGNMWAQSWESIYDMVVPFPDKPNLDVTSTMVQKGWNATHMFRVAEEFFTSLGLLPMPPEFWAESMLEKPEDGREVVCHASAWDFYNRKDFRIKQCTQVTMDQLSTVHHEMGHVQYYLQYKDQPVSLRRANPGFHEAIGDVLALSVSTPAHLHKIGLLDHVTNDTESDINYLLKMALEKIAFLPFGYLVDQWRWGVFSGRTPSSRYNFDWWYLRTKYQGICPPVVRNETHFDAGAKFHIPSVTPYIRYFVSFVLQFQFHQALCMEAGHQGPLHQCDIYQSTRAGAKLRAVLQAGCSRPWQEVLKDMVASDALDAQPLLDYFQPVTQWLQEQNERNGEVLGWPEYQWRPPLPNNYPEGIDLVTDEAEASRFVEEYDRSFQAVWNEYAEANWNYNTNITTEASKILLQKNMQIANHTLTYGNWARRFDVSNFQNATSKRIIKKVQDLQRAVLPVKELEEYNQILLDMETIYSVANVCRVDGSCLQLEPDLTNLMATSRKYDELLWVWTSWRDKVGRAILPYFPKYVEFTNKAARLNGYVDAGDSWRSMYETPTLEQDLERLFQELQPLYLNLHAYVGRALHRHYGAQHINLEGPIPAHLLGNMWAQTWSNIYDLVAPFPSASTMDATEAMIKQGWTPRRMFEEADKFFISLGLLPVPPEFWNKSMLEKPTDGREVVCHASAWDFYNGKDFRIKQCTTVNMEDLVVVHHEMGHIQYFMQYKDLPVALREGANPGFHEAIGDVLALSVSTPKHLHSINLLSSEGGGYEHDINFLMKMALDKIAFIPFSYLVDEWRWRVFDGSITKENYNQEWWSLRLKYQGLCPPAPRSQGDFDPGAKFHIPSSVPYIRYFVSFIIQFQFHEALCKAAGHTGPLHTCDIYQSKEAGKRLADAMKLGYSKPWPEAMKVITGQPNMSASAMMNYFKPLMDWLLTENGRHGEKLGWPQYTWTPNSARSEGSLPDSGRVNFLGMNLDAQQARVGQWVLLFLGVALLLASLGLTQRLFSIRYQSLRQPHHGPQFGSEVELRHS
Procedure, shortened: (§1)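 Rabbit lung ACE (0.1 unit/mL final) in Tris-maleate buffer pH 7 (100 mM Tris, 50 mM NaCl, 10^-5 M ZnSO4). Analogue (final 0.5, 5 or 50 µM) preincubated with enzyme 30 min at 37 °C. NAcSD[3H]KP (tritium on lysine side chain) plus cold peptide, 5 µM final, then added for 30 min at 37 °C. Frozen at -80 °C and run on high-voltage paper electrophoresis. Residual labelled substrate radioactivity compared with t=0. Duplicates, mean of two experiments.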

[2] = target: T1, Angiotensin-converting enzyme (Oryctolagus cuniculus); assay: In vitro stability of compound (51 uM) to inhibit NAcSDKP hydrolysis by rabbit lung Angiotensin I converting enzyme after 30 minutes incubation; procedure, shortened: as §1
[3] = target: T1, Angiotensin-converting enzyme (Oryctolagus cuniculus); assay: In vitro stability of compound (50 uM) to inhibit NAcSDKP hydrolysis by rabbit lung Angiotensin I converting enzyme after 30 minutes incubation; procedure, shortened: as §1
[4] = target: T1, Angiotensin-converting enzyme (Oryctolagus cuniculus); assay: In vitro stability of compound toward enzymatic degradation by rabbit lung Angiotensin I converting enzyme after 24 hr incubation
Procedure, shortened: (§2)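 Degradation assay: rabbit lung ACE preincubated 30 min at 37 °C in Tris-maleate pH 7 (100 mM Tris, 50 mM NaCl, 10^-5 M ZnSO4). Peptide then added at 50 µM final with enzyme at 0.1 unit/mL, 37 °C for 30 min or 24 h. Stopped with 1% TFA, then RP-HPLC at 215 nm. Residual intact peptide read from peak area against t=0 and a 5-50 calibration curve. Mean of two experiments in triplicate.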

[5] = target: T1, Angiotensin-converting enzyme (Oryctolagus cuniculus); assay: In vitro stability of compound toward enzymatic degradation by rabbit lung Angiotensin I converting enzyme after 30 minutes incubation; procedure, shortened: as §2
[6] = target: T1, Angiotensin-converting enzyme (Oryctolagus cuniculus); assay: In vitro stability of compound (5 uM) to inhibit NAcSDKP hydrolysis by rabbit lung Angiotensin I converting enzyme after 30 minutes incubation; procedure, shortened: as §1

Residual peptide [1] [%] | Residual peptide [2] [%] | Residual peptide [3] [%] | Residual peptide [4] [%] | Residual peptide [5] [%] | Residual peptide [6] [%] | Compound
46.9 | 54 | 46.7 | 97.6 | 99.7 | – | CC(=O)N[C@@H](CO)CN[C@@H](CC(=O)O)C(=O)N[C@@H](CCCCN)C(=O)N1CCC[C@H]1C(=O)O
46 | – | 49.7 | 96.7 | 99.9 | 50.1 | CC(=O)N[C@@H](CO)C(=O)N[C@@H](CC(=O)O)C(=O)N[C@@H](CCCCN)C(=O)N1CCC[C@H]1C(N)=O (Ac-SDKP-NH2)
– | – | – | 0 | 36.2 | – | CC(=O)N[C@@H](CO)C(=O)N[C@@H](CC(=O)O)C(=O)N[C@@H](CCCCN)C(=O)N1CCCC1 (Ac-Ser-Asp-Lys-Pyrrolidide)
47.3 | – | 50.3 | 99.4 | 99.7 | 48.8 | CC(=O)N[C@@H](CO)C(=O)N[C@@H](CC(=O)O)C(=O)N[C@@H](CCCCN)CN1CCC[C@H]1C(=O)O
46 | – | 41.7 | 100 | 100 | 49.3 | CC(=O)N[C@@H](CO)C(=O)N[C@H](CN[C@@H](CCCCN)C(=O)N1CCC[C@H]1C(=O)O)CC(=O)O
– | – | – | – | 43.6 | – | CC(=O)N[C@@H](CO)C(=O)N[C@@H](CC(=O)O)C(=O)N[C@@H](CCCCN)C(=O)N1CCC[C@H]1C(=O)O (Ac-SDKP-OH)
